{"source": "ChEMBL document CHEMBL3860061", "about": "“A Novel Parkinson's Disease Drug Candidate with Potent Anti-neuroinflammatory Effects through the Src Signaling Pathway” (J Med Chem, 2016)", "key": {"[1]": {"target": "Proto-oncogene tyrosine-protein kinase Src (Rattus norvegicus) (UniProt Q9WUD9)", "sequence (Q9WUD9 2-536 limits assumed)": "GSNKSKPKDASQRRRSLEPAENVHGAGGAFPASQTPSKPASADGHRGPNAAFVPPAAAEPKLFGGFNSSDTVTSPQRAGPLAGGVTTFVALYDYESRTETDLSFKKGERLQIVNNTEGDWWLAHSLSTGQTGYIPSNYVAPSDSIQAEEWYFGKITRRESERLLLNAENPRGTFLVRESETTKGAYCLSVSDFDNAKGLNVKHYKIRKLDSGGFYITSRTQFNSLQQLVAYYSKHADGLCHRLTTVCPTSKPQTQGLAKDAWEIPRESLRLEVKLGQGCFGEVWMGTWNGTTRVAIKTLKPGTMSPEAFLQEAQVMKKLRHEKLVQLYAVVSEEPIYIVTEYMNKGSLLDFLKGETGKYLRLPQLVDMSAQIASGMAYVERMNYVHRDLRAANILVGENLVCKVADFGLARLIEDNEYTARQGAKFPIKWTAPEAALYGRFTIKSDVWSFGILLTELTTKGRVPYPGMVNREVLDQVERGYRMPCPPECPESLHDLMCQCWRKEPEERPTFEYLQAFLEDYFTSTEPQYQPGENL", "assay": "Inhibition of SRC in Sprague-Dawley rat primary mixed mesecephalic neuron/glial cells assessed as protection against LPS-induced dopaminergic neuro-toxicity by measuring TH expression at 10 uM preincubated for 1 hr followed by LPS challenge measured after 7 days by Western blot analysis", "procedure,_shortened": "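Mixed mesencephalic neuron/glia cultures from E14 Sprague-Dawley rats, used at 7 days. Agent at 10 µM added 1 h before LPS 100 ng/mL; TH measured by Western blot after 7 days, n = 4.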"}, "Mus musculus [2]": {"tested_on": "Mus musculus", "assay": "Neuroprotective activity in MPTP-induced subacute C57/BL mouse Parkinson's disease model assessed as improvement in motor behavior at 5 to 20 mg/kg […] dosed 30 mins prior to each MPTP injection for 5 days and administered continously for 7 days post last MPTP dose by pole test", "assay_type": "functional, organism-based", "procedure,_shortened": "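Sub-acute MPTP model (30 mg/kg i.p. × 5 days) in male C57/BL mice. Agent (5–20 mg/kg) or L-DOPA 20 mg/kg given 30 min before each injection and for 7 days after. Rotarod at 14 rpm, up to 120 s, fall latency over three trials 1 h apart. Pole test: 50 cm pole, descent scored 1–5, two trials 1 h apart, pre-trained. n = 15.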"}, "Mus musculus [3]": {"tested_on": "Mus musculus", "assay": "Increase in dopamine level in striatum of MPTP-induced subacute C57/BL mouse Parkinson's disease model at 10 to 20 mg/kg […] dosed 30 mins prior to each MPTP injection for 5 days and administered continously for 7 days post last MPTP dose by HPLC analysis", "assay_type": "functional, organism-based", "procedure,_shortened": "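Sub-acute model: male C57/BL mice given MPTP·HCl 30 mg/kg i.p. for 5 days. Agent (5–20 mg/kg) or L-DOPA 20 mg/kg in 0.5% CMC-Na dosed 30 min before each injection, then for 7 more days. Striatum sonicated in 0.6 N perchloric acid, centrifuged, phosphate/citrate/EDTA solution added, recentrifuged; dopamine by HPLC, n = 8.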"}, "Mus musculus [4]": {"tested_on": "Mus musculus", "assay": "Neuroprotective activity in MPTP-induced subacute C57/BL mouse Parkinson's disease model assessed as reversal of decline of TH-positive neuron levels in substantia nigra at 10 to 20 mg/kg […] dosed 30 mins prior to each MPTP injection for 5 days and administered continuously for 7 days post last MPTP dose by 3,3'-diaminobenzidine staining based light microscopic analysis", "assay_type": "functional, organism-based", "procedure,_shortened": "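Sub-acute MPTP model (30 mg/kg i.p. × 5 days) with agent (5–20 mg/kg) or L-DOPA pre-dosing and 7 days of continued dosing. Fixed brains cut at 40 µm on a freezing microtome; coronal nigral sections stained with anti-TH and DAB/peroxide; TH-positive cells counted blind by light microscopy.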"}, "Mus musculus [5]": {"tested_on": "Mus musculus", "assay": "Antineuro-inflammatrory activity in MPTP-induced subacute C57/BL mouse Parkinson's disease model assessed as decrease in TNF-alpha levels in midbrain at 10 to 20 mg/kg […] dosed 30 mins prior to each MPTP injection for 5 days and administered continuously for 7 days post last MPTP dose measured on day 12 post last dose by ELISA", "assay_type": "functional, organism-based"}, "Mus musculus [6]": {"tested_on": "Mus musculus", "assay": "Neuroprotective activity in MPTP/probenecid-induced chronic C57/BL mouse Parkinson's disease model assessed as improvement in motor behavior at 5 to 20 mg/kg dosed once daily for 7 weeks post 10 doses of MPTP/probenecid for 5 weeks measured after last MPTP/probenecid dose by pole test", "assay_type": "functional, organism-based", "procedure,_shortened": "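Chronic MPTP/probenecid model (10 doses over 5 weeks), then agent (5–20 mg/kg) or L-DOPA 20 mg/kg daily for 7 weeks. Rotarod at 14 rpm, up to 120 s, fall latency from three trials 1 h apart. Pole test: gauze-wrapped 50 cm pole, descent scored 1–5, two trials 1 h apart after pre-training. n = 15.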"}, "Mus musculus [7]": {"tested_on": "Mus musculus", "assay": "Increase in dopamine level in striatum of MPTP/probenecid-induced chronic C57/BL mouse Parkinson's disease model at 10 to 20 mg/kg dosed once daily for 7 weeks post 10 doses of MPTP/probenecid for 5 weeks measured after last MPTP/probenecid dose by HPLC analysis", "assay_type": "functional, organism-based", "procedure,_shortened": "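Chronic model: 10 doses of MPTP·HCl (25 mg/kg s.c.) with probenecid (250 mg/kg i.p.) over 5 weeks. Rotarod-impaired mice then dosed with agent (5–20 mg/kg) or L-DOPA 20 mg/kg daily for 7 weeks. Striatum extracted in 0.6 N perchloric acid with phosphate/citrate/EDTA buffer; dopamine by HPLC, n = 8.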"}, "Mus musculus [8]": {"tested_on": "Mus musculus", "assay": "Antineuro-inflammatrory activity in MPTP/probenecid-induced chronic C57/BL mouse Parkinson's disease model assessed as decrease in IL-1beta level in midbrain at 10 to 20 mg/kg dosed once daily for 7 weeks post 10 doses of MPTP/probenecid for 5 weeks measured after last MPTP/probenecid dose for 5 weeks by ELISA", "assay_type": "functional, organism-based", "procedure,_shortened": "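Male C57/BL mice (22–25 g) received 10 doses of MPTP hydrochloride (25 mg/kg in saline, s.c.) plus probenecid (250 mg/kg in DMSO, i.p.) over 5 weeks. Only mice failing the rotarod afterwards were randomised to agent (5, 10, 20 mg/kg) or L-DOPA 20 mg/kg in 0.5% CMC-Na, once daily for 7 weeks. Midbrain lysate in non-denaturing buffer with protease inhibitor; IL-1β or TNF-α by ELISA, n = 6.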"}, "Mus musculus [9]": {"tested_on": "Mus musculus", "assay": "Neuroprotective activity in alpha-syn A53T transgenic B6C3H mouse assessed as reversal of decline of TH-positive neuron levels in substantia nigra at 10 to 20 mg/kg dosed once daily for 12 consecutive weeks by 3,3'-diaminobenzidine staining based light microscopic analysis", "assay_type": "functional, organism-based", "procedure,_shortened": "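Transgenic male B6;C3H A53T α-syn mice, starting at 4 months, were given drug once daily for 12 weeks in 0.5% CMC-Na. Fixed brains were sectioned at 40 µm on a freezing microtome. Substantia nigra coronal sections were immunostained for TH, visualized with DAB and peroxide, and positive neurons counted by light microscopy under blinding.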"}, "Mus musculus [10]": {"tested_on": "Mus musculus", "assay": "In vivo inhibition of Src in MPTP/probenecid-induced chronic C57/BL mouse Parkinson's disease model assessed as effect on Akt expression level in midbrain at 5 to 20 mg/kg dosed once daily for 7 weeks post 10 doses of MPTP/probenecid for 5 weeks by iTRAQ-labelled 2D-LC/MS/MS analysis", "assay_type": "functional, organism-based"}, "Mus musculus [11]": {"tested_on": "Mus musculus", "assay": "Effect on GSK3beta protein expression level in midbrain of MPTP/probenecid-induced chronic C57/BL mouse Parkinson's disease model at 5 to 20 mg/kg dosed once daily for 7 weeks post 10 doses of MPTP/probenecid for 5 weeks by iTRAQ-labelled 2D-LC/MS/MS analysis", "assay_type": "functional, organism-based"}, "Mus musculus [12]": {"tested_on": "Mus musculus", "assay": "Effect on ROCK1 protein expression level in midbrain of MPTP/probenecid-induced chronic C57/BL mouse Parkinson's disease model at 5 to 20 mg/kg dosed once daily for 7 weeks post 10 doses of MPTP/probenecid for 5 weeks by iTRAQ-labelled 2D-LC/MS/MS analysis", "assay_type": "functional, organism-based"}, "Mus musculus [13]": {"tested_on": "Mus musculus", "assay": "In vivo inhibition of Src in MPTP/probenecid-induced chronic C57/BL mouse Parkinson's disease model assessed as effect on PTEN expression level in midbrain at 5 to 20 mg/kg co-administered with L-DOPA once in a day for 7 weeks post 10 doses of MPTP for 5 weeks by Western blot analysis", "assay_type": "functional, organism-based"}, "Mus musculus [14]": {"tested_on": "Mus musculus", "assay": "Hepatotoxicity in ICR mouse at 250 to 1000 mg/kg administered through oral gavage for 14 consecutive days", "assay_type": "toxicity, organism-based", "conditions": "in vivo", "procedure,_shortened": "(§1)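 Mice dosed by oral gavage at 250, 500 and 1000 mg/kg for 14 consecutive days. General condition monitored throughout; liver and kidney clinical chemistry assessed.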"}, "Mus musculus [15]": {"tested_on": "Mus musculus", "assay": "Nephrotoxicity in ICR mouse at 250 to 1000 mg/kg administered through oral gavage for 14 consecutive days", "assay_type": "toxicity, organism-based", "conditions": "in vivo", "procedure,_shortened": "as §1"}, "Mus musculus [16]": {"tested_on": "Mus musculus", "assay": "Effect on ARHGAP21 protein expression level in midbrain of MPTP/probenecid-induced chronic C57/BL mouse Parkinson's disease model at 5 to 20 mg/kg dosed once daily for 7 weeks post 10 doses of MPTP/probenecid for 5 weeks by Western blot analysis", "assay_type": "functional, organism-based"}}, "note": "The source made the active and inactive calls. No cut-off for these calls is given here.", "data": [{"smiles": "COc1cc(OC)c(CN[C@@H](CO)C(=O)O)c(OC)c1", "values": [{"measurement": "inhibition", "setting": "[1]", "value": "Active"}, {"measurement": "Activity", "setting": "Mus musculus [2]", "value": "Active"}, {"measurement": "Activity", "setting": "Mus musculus [3]", "value": "Active"}, {"measurement": "Activity", "setting": "Mus musculus [4]", "value": "Active"}, {"measurement": "Activity", "setting": "Mus musculus [5]", "value": "Active"}, {"measurement": "Activity", "setting": "Mus musculus [6]", "value": "Active"}, {"measurement": "Activity", "setting": "Mus musculus [7]", "value": "Active"}, {"measurement": "Activity", "setting": "Mus musculus [8]", "value": "Active"}, {"measurement": "Activity", "setting": "Mus musculus [9]", "value": "Active"}, {"measurement": "inhibition", "setting": "Mus musculus [10]", "value": "Active"}, {"measurement": "Activity", "setting": "Mus musculus [11]", "value": "Active"}, {"measurement": "Activity", "setting": "Mus musculus [12]", "value": "Active"}, {"measurement": "inhibition", "setting": "Mus musculus [13]", "value": "Active"}, {"measurement": "Activity", "setting": "Mus musculus [14]", "value": "Non-Toxic"}, {"measurement": "Activity", "setting": "Mus musculus [15]", "value": "Non-Toxic"}, {"measurement": "Activity", "setting": "Mus musculus [16]", "value": "Active"}]}]}
